Assay results taken from ChEMBL document CHEMBL4513216, “Probing the Open Global Health Chemical Diversity Library for Multistage-Active Starting Points for Next-Generation Antimalarials” (ACS Infect Dis, 2020).

Assay: Toxicity liver stage against HepG2, at 10uM
Type: cell-based
Parameters: test concentration 10 uM, cell line HepG2-A16-CD81EGFP
Details: human, HepG2-A16-CD81EGFP cells; read-out: INHIBITION
In short: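 Uninfected HepG2-A16-CD81EGFP cells, 3 × 10^3 per well, 1536-well, plated on prespotted compound at 10 μM final, parasite-free screening media added to match infected plates; puromycin 10 μM positive, DMSO 0.5% negative; run in parallel with 48 h PbLuc assay at 37 °C, 5% CO2; viability by CellTiter-Glo luminescence, normalized to controls.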

## O=S(=O)(CCN1CCN(c2ccccc2O)CC1)c1ccc(Cl)cc1
  cytotoxicity at 10 µM: 14.4%

## O=C1CO[C@H](c2ccc(NS(=O)(=O)Cc3ccccc3)cc2)[C@@H](CO)N1
  cytotoxicity at 10 µM: 40.8%

## O[C@@H]1C[C@@H](c2nc(Cc3ccccc3)no2)N(CC2CC2)C1
  cytotoxicity at 10 µM: -3.5%

## CCc1nc(-c2ccc(C(=O)N3CCC4(CC3)OCCO4)cc2)no1
  cytotoxicity at 10 µM: 4.32%

## COc1ccc(-c2nc(C#N)c(N(C)C)o2)cc1OC
  cytotoxicity at 10 µM: -4.91%

## CN1C(=O)COc2ccc(C(=O)Cn3cnc4ccccc4c3=O)cc21
  cytotoxicity at 10 µM: -0.894%

## COCCn1ccc(=O)c(OCC(=O)Nc2cccc(OC)c2)c1C
  cytotoxicity at 10 µM: -2.74%

## CN(C)Cc1nn(C)c2c1CN(C(=O)Nc1cccc(F)c1)C2
  cytotoxicity at 10 µM: 4.23%

## Cc1nc([C@@H]2C[C@H]3CN(Cc4scnc4C)C[C@H]3O2)no1
  cytotoxicity at 10 µM: -127%

## O=C1Nc2ccccc2CC12CCN(CCO)C2 (stereo not given)
  cytotoxicity at 10 µM: 6.62%

## CCN1C(=O)C2(CCOCC2)c2cc(NC(=O)c3csnn3)ccc21
  cytotoxicity at 10 µM: 0.223%

## O=C(C1CC=CC1)N1CCC2(CCC(=O)N2Cc2cccc(F)c2)CC1
  cytotoxicity at 10 µM: -3.2%

## Cc1ccoc1C(=O)N1CC[C@@H]2O[C@@H](C)C[C@H]2C1
  cytotoxicity at 10 µM: 2.26%

## COc1cccc(C(=O)N2CCc3ncnc(C)c3CC2)c1
  cytotoxicity at 10 µM: -12.6%

## CC(C(=O)N1CCN(c2ccccc2)CC1)n1cc(Br)cn1 (stereo not given)
  cytotoxicity at 10 µM: 7.47%

## Cc1nn(C)c2c(N3CCN(C(=O)C4CCC4)CC3)ncnc12
  cytotoxicity at 10 µM: 1.78%

## Cc1nonc1CNC(=O)C(C)Oc1cccc(F)c1 (stereo not given)
  cytotoxicity at 10 µM: 1.22%

## COCCCNS(=O)(=O)c1ccc2c(c1)NC(=O)C(C)O2 (stereo not given)
  cytotoxicity at 10 µM: 1.52%

## CCN(CC)CCCNCc1cc2cccc(C)c2[nH]c1=O
  cytotoxicity at 10 µM: -7.06%

## CN(C)c1nccc(C2CCN(C(=O)CO)CC2)n1
  cytotoxicity at 10 µM: -23.6%

## Cc1ccc2[nH]c(=O)c(CNCCCN3CCOCC3)cc2c1
  cytotoxicity at 10 µM: -14.9%

## CN1CCOC(C(=O)Nc2nc(-c3ccccc3F)n[nH]2)C1 (stereo not given)
  cytotoxicity at 10 µM: 8.65%

## COCC(=O)N1CCN(Cn2nc(C)c(Br)c2C)CC1
  cytotoxicity at 10 µM: 0.633%

## NC1(c2nc(-c3cccs3)cc(=O)[nH]2)CCCC1
  cytotoxicity at 10 µM: 4.19%

## O=C(Cn1nc(-c2ccc(F)cc2)oc1=O)NCC1CCCO1 (stereo not given)
  cytotoxicity at 10 µM: 1.62%

## COC(=O)C1CCN(C(=O)Cn2ccc(-c3ccccc3)n2)CC1
  cytotoxicity at 10 µM: -1.22%

## O=C(NS(=O)(=O)c1ccc(F)c(F)c1)c1cscn1
  cytotoxicity at 10 µM: -5.64%

## COc1ccnc(N2CCc3ccc(OC(F)F)cc3C2)n1
  cytotoxicity at 10 µM: -4.32%

## N#Cc1cc(C#N)c(SCCC(=O)Nc2ccc(F)cc2)nc1N
  cytotoxicity at 10 µM: 4.89%

## Cc1nc(CN2CCCN(CCCc3ccccc3)CC2)no1
  cytotoxicity at 10 µM: 11.3%

## Cc1ccc(-c2nc(C(=O)N3CCCCC3CNS(C)(=O)=O)cs2)cc1 (stereo not given)
  cytotoxicity at 10 µM: -2.14%

## CC(=O)c1cccc(NC(=O)NCCCc2nc(C(C)C)no2)c1
  cytotoxicity at 10 µM: 2.16%

## CN(C)c1ncccc1CNC(=O)NCc1ccco1
  cytotoxicity at 10 µM: -3.26%

## CCCN1CCC(NCc2ccncc2)CC1
  cytotoxicity at 10 µM: -6.79%

## O=C(CC1CCCN1S(=O)(=O)N1CCCCC1)c1cccs1 (stereo not given)
  cytotoxicity at 10 µM: 6.31%

## CN(CC(=O)N1CCN(c2ccccn2)CC1)c1ccc(Cl)cn1
  cytotoxicity at 10 µM: -2.3%

## CCSc1cc(C(=O)NCCC(=O)N(C)C)ccn1
  cytotoxicity at 10 µM: -5.41%

## CNC(=O)COc1ccc(-c2ccccc2)nc1
  cytotoxicity at 10 µM: 1.76%

## Cc1ccsc1C(=O)N1CCC(Nc2cccnc2)CC1
  cytotoxicity at 10 µM: -136%

## CN(C)C(=O)Cc1ccc(NC(=O)NC2CCCC2)cc1
  cytotoxicity at 10 µM: -1.92%

## CC(=O)N1CCN(CCNS(=O)(=O)c2ccc(F)c(F)c2)CC1
  cytotoxicity at 10 µM: 8.81%

## CCS(=O)(=O)CC(C)N(C)C(=O)NCCc1cccc(F)c1F (stereo not given)
  cytotoxicity at 10 µM: 8.28%

## CC(CCSc1ccccc1)N1CCCN(C(N)=O)CC1 (stereo not given)
  cytotoxicity at 10 µM: -10.7%

## Cc1cccc(-c2c[nH]c(C3CCCN3C(=O)c3cc(C)n[nH]3)n2)c1 (stereo not given)
  cytotoxicity at 10 µM: 4%

## N#CCCN(Cc1cccnc1)C(=O)c1cccc(-n2cnnn2)c1
  cytotoxicity at 10 µM: 2.99%

## CC(=O)N1CCN(C(=O)C(C)Nc2ccc3ncsc3c2)CC1 (stereo not given)
  cytotoxicity at 10 µM: -3.25%

## CC(=O)c1cccc(NC(=O)NCCOCC2CC2)c1
  cytotoxicity at 10 µM: 5.11%

## O=C(Nc1ccc(-n2ccnc2)c(F)c1)C1CCN(C(=O)C2CC2)CC1
  cytotoxicity at 10 µM: 1.21%

## Cc1cccc(CNC(=O)Nc2ccc3c(c2)CCCC(=O)N3)c1
  cytotoxicity at 10 µM: 2.33%

## CN(Cc1ccccc1O)C(=O)Nc1cc(F)cc(N2CCCC2)c1
  cytotoxicity at 10 µM: 7.93%

## COCC(C)(NC(=O)c1cc(Cl)c(-n2cccc2)cc1OC)C(N)=O (stereo not given)
  cytotoxicity at 10 µM: -4.15%

## Fc1ccc(CNc2ccccc2Cn2cncn2)cc1
  cytotoxicity at 10 µM: -0.719%

## Cc1nc(C2CCCN2C(=O)CNS(C)(=O)=O)no1 (stereo not given)
  cytotoxicity at 10 µM: 17.1%

## COc1c(CNC2CCCOc3ccccc32)c(C)nn1C (stereo not given)
  cytotoxicity at 10 µM: 1.86%

## COc1ccc(CNC(=O)NC2CCN(CC(F)F)CC2)cc1C
  cytotoxicity at 10 µM: 1.11%
